Assay [1] deals with T1, Botulinum neurotoxin type A (Clostridium botulinum, UniProt P0DPI0). The assay can be described thus: Inhibition of Clostridium botulinum toxin BoNT/A light chain by FRET assay. In short, it runs like this:
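Recombinant BoNT/A light chain was assayed by FRET substrate cleavage in 50 mM HEPES–0.05% Tween, pH 7.4. Reactions were stopped with acetic acid (0.5% final), and cleaved substrate fluorescence was read at 485 nm after excitation at 398 nm.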

The target of assay [2] is T1, Botulinum neurotoxin type A. The assay can be described thus: Inhibition of Clostridium botulinum toxin BoNT/A light chain by HPLC-based assay. The method in brief: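 Secondary HPLC-based cleavage assay with recombinant BoNT/A light chain, used to confirm FRET data. Values are the average of two experiments with variation under 10%.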
The target in a further assay is T2, Lethal factor (Bacillus anthracis, UniProt P15917).
T2 sequence (P15917 whole entry): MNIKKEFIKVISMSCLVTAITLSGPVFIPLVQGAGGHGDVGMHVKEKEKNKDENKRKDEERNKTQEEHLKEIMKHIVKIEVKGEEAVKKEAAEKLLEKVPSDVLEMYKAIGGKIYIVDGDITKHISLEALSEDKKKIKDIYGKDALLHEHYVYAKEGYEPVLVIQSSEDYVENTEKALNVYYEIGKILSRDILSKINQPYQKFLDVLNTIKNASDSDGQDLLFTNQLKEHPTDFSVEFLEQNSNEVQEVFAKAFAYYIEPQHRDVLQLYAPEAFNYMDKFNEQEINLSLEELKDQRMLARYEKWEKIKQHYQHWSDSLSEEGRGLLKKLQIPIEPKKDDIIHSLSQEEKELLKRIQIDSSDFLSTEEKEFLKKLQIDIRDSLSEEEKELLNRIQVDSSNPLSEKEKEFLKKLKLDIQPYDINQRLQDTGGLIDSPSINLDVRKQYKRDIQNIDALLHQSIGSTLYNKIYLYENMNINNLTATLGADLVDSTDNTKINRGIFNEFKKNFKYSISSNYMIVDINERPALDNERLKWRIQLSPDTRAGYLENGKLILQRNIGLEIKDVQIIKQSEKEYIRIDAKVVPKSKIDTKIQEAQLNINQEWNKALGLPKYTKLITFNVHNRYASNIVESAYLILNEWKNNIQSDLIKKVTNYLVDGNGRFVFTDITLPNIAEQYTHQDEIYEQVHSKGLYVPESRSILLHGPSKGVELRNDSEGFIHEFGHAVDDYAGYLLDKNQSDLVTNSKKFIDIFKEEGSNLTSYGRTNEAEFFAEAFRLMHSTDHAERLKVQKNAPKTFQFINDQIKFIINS
As to the kind of experiment: Inhibition of Bacillus anthracis anthrax lethal factor by FRET assay.

The nature of assay [3]: Selectivity ratio of IC50 for Bacillus anthracis anthrax lethal factor to IC50 for Clostridium botulinum toxin BoNT/A light chain.
For assay [4], the target named is Matrix metalloproteinase-9 (Homo sapiens) (UniProt P14780). The assay can be described thus: Inhibition of human MMP9.
Chain of Matrix metalloproteinase-9 (Homo sapiens) (P14780 whole entry): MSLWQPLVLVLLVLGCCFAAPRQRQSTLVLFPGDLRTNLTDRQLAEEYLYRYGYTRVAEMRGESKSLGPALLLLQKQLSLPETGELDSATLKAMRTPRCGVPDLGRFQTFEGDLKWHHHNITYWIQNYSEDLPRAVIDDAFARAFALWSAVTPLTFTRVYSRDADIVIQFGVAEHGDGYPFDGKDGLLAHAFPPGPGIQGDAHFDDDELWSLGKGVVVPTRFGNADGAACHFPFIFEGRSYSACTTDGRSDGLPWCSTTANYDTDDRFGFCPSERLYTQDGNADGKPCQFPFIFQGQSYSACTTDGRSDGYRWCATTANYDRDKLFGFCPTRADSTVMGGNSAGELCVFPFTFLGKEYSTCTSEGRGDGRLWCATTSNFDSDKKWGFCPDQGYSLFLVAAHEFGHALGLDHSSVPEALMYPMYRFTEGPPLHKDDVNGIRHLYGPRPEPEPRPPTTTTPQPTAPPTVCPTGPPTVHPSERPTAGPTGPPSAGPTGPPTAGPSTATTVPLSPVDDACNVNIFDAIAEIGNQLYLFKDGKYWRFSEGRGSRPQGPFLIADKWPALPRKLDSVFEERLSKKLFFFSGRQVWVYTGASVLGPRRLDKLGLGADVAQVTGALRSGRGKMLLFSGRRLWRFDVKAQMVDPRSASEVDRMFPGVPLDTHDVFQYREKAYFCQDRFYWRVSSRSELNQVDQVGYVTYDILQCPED
The target in assay [5] is T3, Interstitial collagenase (Homo sapiens) (UniProt P03956).
T3 sequence (whole entry): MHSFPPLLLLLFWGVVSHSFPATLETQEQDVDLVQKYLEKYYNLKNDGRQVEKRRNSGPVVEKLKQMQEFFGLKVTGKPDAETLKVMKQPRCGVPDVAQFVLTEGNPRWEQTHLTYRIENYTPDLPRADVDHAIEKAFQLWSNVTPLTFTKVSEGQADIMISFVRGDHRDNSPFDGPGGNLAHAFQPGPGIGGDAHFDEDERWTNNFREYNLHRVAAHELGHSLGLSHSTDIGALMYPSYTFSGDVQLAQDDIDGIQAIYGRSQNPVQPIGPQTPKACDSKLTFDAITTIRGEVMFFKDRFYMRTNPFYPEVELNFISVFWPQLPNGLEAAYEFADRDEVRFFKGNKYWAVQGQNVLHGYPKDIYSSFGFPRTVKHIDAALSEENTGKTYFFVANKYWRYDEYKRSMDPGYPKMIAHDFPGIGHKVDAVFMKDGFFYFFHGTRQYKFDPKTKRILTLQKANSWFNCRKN
The assay can be described thus: Inhibition of human MMP1.

For assay [6], the target named is T4, Botulinum neurotoxin type B (Clostridium botulinum) (UniProt P10844).
T4 sequence (whole entry): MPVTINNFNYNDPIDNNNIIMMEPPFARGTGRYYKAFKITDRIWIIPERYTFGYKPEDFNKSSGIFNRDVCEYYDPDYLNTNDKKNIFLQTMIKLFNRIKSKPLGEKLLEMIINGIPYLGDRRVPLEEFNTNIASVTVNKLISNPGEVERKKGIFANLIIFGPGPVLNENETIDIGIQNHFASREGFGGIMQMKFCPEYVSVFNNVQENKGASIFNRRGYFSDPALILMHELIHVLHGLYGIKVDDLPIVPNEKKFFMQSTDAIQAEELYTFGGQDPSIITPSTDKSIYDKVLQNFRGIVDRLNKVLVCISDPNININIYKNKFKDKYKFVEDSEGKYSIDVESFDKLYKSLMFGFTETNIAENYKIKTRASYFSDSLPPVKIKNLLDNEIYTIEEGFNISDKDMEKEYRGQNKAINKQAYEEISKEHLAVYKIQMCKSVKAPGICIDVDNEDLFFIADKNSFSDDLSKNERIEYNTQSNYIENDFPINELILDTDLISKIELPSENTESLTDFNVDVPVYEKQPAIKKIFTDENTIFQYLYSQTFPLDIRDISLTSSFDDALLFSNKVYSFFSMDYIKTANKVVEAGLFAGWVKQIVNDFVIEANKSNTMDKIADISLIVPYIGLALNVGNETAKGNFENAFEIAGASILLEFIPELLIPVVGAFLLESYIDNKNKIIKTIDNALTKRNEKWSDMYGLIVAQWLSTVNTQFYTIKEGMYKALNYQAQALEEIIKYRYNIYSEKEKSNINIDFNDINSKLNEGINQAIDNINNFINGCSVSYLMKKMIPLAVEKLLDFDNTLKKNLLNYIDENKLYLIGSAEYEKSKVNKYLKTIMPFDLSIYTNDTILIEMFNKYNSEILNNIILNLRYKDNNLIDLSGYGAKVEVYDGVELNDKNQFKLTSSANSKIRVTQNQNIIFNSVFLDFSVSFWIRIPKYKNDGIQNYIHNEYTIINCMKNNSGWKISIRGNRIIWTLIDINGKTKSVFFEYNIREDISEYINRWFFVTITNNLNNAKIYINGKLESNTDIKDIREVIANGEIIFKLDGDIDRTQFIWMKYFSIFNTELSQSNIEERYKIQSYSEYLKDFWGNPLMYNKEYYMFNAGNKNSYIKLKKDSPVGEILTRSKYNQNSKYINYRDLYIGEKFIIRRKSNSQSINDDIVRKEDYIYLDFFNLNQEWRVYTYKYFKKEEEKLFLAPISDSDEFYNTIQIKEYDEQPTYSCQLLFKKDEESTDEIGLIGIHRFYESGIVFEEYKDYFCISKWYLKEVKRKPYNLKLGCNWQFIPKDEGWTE
As to the kind of experiment: Inhibition of Clostridium botulinum toxin BoNT/B.

Assay [7] addresses T1, Botulinum neurotoxin type A. The assay can be described thus: Inhibition of Clostridium botulinum toxin BoNT/A light chain.
For assay [8], the target named is Botulinum neurotoxin type A (Clostridium botulinum) (UniProt P0DPI0). The note with it: 20 uM.
Chain of Botulinum neurotoxin type A (Clostridium botulinum) (P0DPI0 2-448 limits assumed): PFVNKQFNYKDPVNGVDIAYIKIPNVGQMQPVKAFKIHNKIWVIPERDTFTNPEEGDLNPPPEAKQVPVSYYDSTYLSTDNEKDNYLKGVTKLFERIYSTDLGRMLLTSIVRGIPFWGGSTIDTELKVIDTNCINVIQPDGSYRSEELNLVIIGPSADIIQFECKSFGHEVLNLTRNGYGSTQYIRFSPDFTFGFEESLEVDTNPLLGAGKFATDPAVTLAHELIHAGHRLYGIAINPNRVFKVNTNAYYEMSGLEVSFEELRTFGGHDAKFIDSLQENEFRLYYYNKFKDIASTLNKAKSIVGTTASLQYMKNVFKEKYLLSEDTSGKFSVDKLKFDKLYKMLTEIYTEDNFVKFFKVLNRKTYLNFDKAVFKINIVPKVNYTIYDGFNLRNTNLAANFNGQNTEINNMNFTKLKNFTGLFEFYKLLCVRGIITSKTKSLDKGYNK

Each structure is given as a SMILES string. Activity calls are given as the source filed them. No cut-off for these calls is given here.

T1 sequence (P0DPI0 2-448 limits assumed): as above

As for `c1cc(C2=NCCCN2)ccc1Oc1ccc(-c2cc3ccc(C4=NCCCN4)cc3[nH]2)cc1`, the IC50 in assay [1] is 21 µM; in assay [2], 43 µM; against Lethal factor it was greater than 100 µM.
As for `c1cc(C2=NCCCN2)ccc1Oc1ccc(-c2nc3ccc(C4=NCCCN4)cc3[nH]2)cc1`, the values for the IC50 in assay [1] and in assay [2] were 28 µM and 41 µM, respectively.
With `c1cc(-c2cc3ccc(C4=NCCCN4)cc3[nH]2)ccc1C1=NCCCN1`, the concentration for half-maximal inhibition (IC50) (in assay [1]; at Lethal factor) was greater than 100 µM each time.
On to `CN(C)CC/N=C(\N)c1ccc(Oc2ccc(-c3cc4ccc(/C(N)=N/CCN(C)C)cc4[nH]3)cc2)cc1`, for which the Ratio IC50 in assay [3] was 10. Moreover, the inhibition result in assay [4], in assay [5] and in assay [6] was “inactive” in each case. Also, the 50% inhibitory concentration (IC50) in [1] was found to be 2.5 µM; in assay [2], 4.4 µM; against Lethal factor, 28 µM.
Consider `c1cc(C2=NCCN2)ccc1Oc1ccc(-c2cc3ccc(C4=NCCN4)cc3[nH]2)nc1`, for which the IC50 in [1] was 69 µM; in assay [2], greater than 100 µM; on Lethal factor, 55 µM.
In the case of `OC1CN=C(c2ccc(Oc3ccc(-c4cc5ccc(C6=NCC(O)CN6)cc5[nH]4)cc3)cc2)NC1` (configuration not stated), in [3], the Ratio IC50 was determined as 10. For the same molecule, the values for the half-inhibitory concentration (IC50) (in assay [1]; against Lethal factor) were 7.3 µM and greater than 100 µM, respectively.
For the molecule `c1cc(-c2cc3ccc(C4=NCCN4)cc3s2)ccc1C1=NCCN1`, the half-inhibitory concentration (IC50) in assay [1] was 43 µM; against Lethal factor, greater than 100 µM.
As to `c1cc(C2=NCCN2)ccc1Oc1ccc(-c2cc3ccc(C4=NCCN4)cc3s2)cc1`, the IC50 in [1] worked out at 7.1 µM; in [2], 25 µM; against Lethal factor it was 18 µM.
Taken in the same sequence, the figures for `c1cc(C2=NCCN2)ccc1Oc1ccc(-c2cc3ccc(C4=NCCN4)cc3[nH]2)cc1` were 12.5 µM, 9.4 µM and 43 µM.
`c1cc(C2=NCCN2)ccc1Oc1ccc(-c2nc3ccc(C4=NCCN4)cc3[nH]2)cc1` returned a concentration for half-maximal inhibition (IC50) in assay [1] of 24.5 µM.
For `Clc1ccc(Oc2ccc(-c3cc4ccc(C5=NCCN5)cc4[nH]3)cc2)c(Cl)c1`, the IC50 in assay [1] was greater than 25 µM; in assay [2], 52 µM; against Lethal factor, greater than 100 µM.
Regarding `NC(=O)c1ccc(Oc2ccc(-c3cc4ccc(C(N)=O)cc4[nH]3)cc2)cc1`, the IC50 (in [1]; on Lethal factor) was greater than 100 µM each time.
In [7], `NCCCCCCCNCCCCCCCNC(=O)c1cc(CCC(=O)NO)c(CCC(O)(c2ccccc2)c2ccccc2)[nH]1` showed a 50% inhibitory concentration (IC50) of less than 1 µM and an inhibition constant Ki of 0.76 µM.
Regarding `N#Cc1ccc(Oc2ccc(-c3cc4ccc(C#N)cc4[nH]3)nc2)cc1`, the IC50 (in [1]; against Lethal factor) was greater than 100 µM in each case.
In turn, `CCOc1ccc(C(Nc2cccnc2)c2cc(Cl)c3cccnc3c2O)cc1` (configuration not stated) came in with an IC50 in assay [7] of 0.5 µM.
On to `N#Cc1ccc(Oc2ccc(-c3cc4ccc(C#N)cc4[nH]3)cc2)cc1`, for which, in assay [1], the IC50 is greater than 100 µM.
For the molecule `N#Cc1ccc(Oc2ccc(-c3cc4ccc(C#N)cc4[nH]3)cc2)c(Cl)c1`, in assay [1], the half-maximal inhibitory concentration (IC50) was greater than 100 µM.
For the molecule `Clc1ccc2cc(-c3ccc(Oc4ccc(C5=NCCN5)cc4)cc3)[nH]c2c1`, the IC50 in [1] is greater than 100 µM; at Lethal factor, 51 µM.
With `N#Cc1ccc(Oc2ccc(-c3cc4ccc(C(=N)N)cc4[nH]3)cc2)cc1`, the concentration for half-maximal inhibition (IC50) in [1] is greater than 25 µM; against Lethal factor, greater than 100 µM.
As to `c1cc(C2=NCCCN2)ccc1Oc1ccc(-c2cc3ccc(C4=NCCCN4)cc3[nH]2)nc1`, the half-inhibitory concentration (IC50) was 67 µM in [1], greater than 100 µM in assay [2] and greater than 100 µM at Lethal factor.
As to `c1cc(-c2cc3ccc(C4=NCCN4)cc3[nH]2)ccc1C1=NCCN1`, the inhibition entry in [4], in assay [5] and in assay [6] was “inactive” in each case. In addition, the IC50 stood at 20 µM in assay [1] and 49 µM at Lethal factor.
Regarding `c1cc(C2=NCCCN2)ccc1Oc1ccc(-c2cc3ccc(C4=NCCCN4)cc3s2)cc1`, the values for the IC50 (in assay [1]; against Lethal factor) were 54 µM and greater than 100 µM, respectively.
With `c1cc(-c2cc3ccc(C4=NCCCN4)cc3s2)ccc1C1=NCCCN1`, in assay [1], the IC50 was greater than 100 µM.
Regarding `N#Cc1ccc(Oc2ccc(-c3cc4ccc(C5=NCCN5)cc4[nH]3)cc2)c(Cl)c1`, the IC50 in [1] was 30 µM; on Lethal factor, greater than 100 µM.
For `N=C(N)c1ccc(Oc2ccc(-c3cc4ccc(C(=N)N)cc4[nH]3)cc2)cc1`, the IC50 was 11 µM in assay [1], 17 µM in [2] and 35 µM against Lethal factor. The molecule further returned an inhibition in assay [8] of 75%.

The term IC50 denotes the concentration that inhibits the measured activity by half. A lower IC50 goes with inhibition by little substance. The term inhibition denotes the share of the control response that was lost under treatment. For orientation: Ki means a dissociation constant, usually derived from enzyme kinetics or from competition with a known ligand.

(Values after ChEMBL document CHEMBL1157595, “Synthesis and biological evaluation of botulinum neurotoxin a protease inhibitors” (J Med Chem, 2010).)
